Assay results: PubChem BioAssay AID504516 (Sanford-Burnham Center for Chemical Genomics, 2011)
pIC50: −log10 of the molar value. Active and inactive are the calls of the source.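 Rule for the calls: active = IC50 at or below 20 µM; inactive = the rest.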

System: Jurkat NF-kB luciferase, PMA/ionomycin, luminescence 16 h
Assay: NF-kB reporter inhibition in Jurkat T cells, SAR follow-up, counter-screen for B-cell antigen receptor NF-kB inhibitors, cell-based, luminescence (AID 504516)
Outline: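 Detection: SteadyGlo luminescence | System: Jurkat NF-kB luciferase reporter cells | Quantity: 8000 reporter cells per well | Doses: Test compounds in dose-response series | Timing: 1 h compound pre-incubation, 16 h agonist exposure, 37 °C | Control set: DMSO-only and no-agonist wells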

CCOc1cccc(-c2nc(CSCC(=O)NC3CC3)c(C)o2)c1
IC50: > 79 µM (inactive)

CCNC(=O)CCc1nc(-c2c(Cl)cccc2Cl)no1
IC50: > 79 µM (inactive)

Cc1oc(-c2ccccc2)nc1CSCC(=O)NCc1ccco1
IC50: > 79 µM (inactive)

CCOc1ccc(-c2nc(CSCC(N)=O)c(C)o2)cc1
IC50: > 79 µM (inactive)

Cc1ccc(-c2nc(CSCC(=O)NC3CC3)c(C)o2)cc1
IC50: > 79 µM (inactive)

CC(C)(C)c1ccc(-c2noc(CCC(N)=O)n2)cc1
pIC50: 6.72

CC(C)c1ccc(-c2noc(CCC(=O)NC3CC3)n2)cc1
IC50: > 79 µM (inactive)

CCOc1ccc(-c2nc(CSCC(=O)NC)c(C)o2)cc1
IC50: > 79 µM (inactive)

COc1ccc(-c2nc(CSCC(=O)NC3CC3)c(C)o2)cc1
IC50: > 79 µM (inactive)

Cc1oc(-c2ccc(C(F)(F)F)cc2)nc1CSCC(=O)O
pIC50: 6.28

CCNC(=O)CCc1nc(-c2ccc(C(C)(C)C)cc2)no1
IC50: > 79 µM (inactive)

CNC(=O)CCc1nc(-c2ccc(C(C)C)cc2)no1
IC50: > 79 µM (inactive)

CCOc1ccc(-c2nc(CSCC(=O)O)c(C)o2)cc1
pIC50: > 6.82

CCc1ccc(-c2noc(CCC(=O)NC(C)(C)C)n2)cc1
IC50: > 79 µM (inactive)

CCCCOc1ccc(-c2nc(CSCC(=O)NCc3ccco3)c(C)o2)cc1
IC50: > 79 µM (inactive)

CCCCc1ccc(-c2noc(CCC(=O)NC(C)CC)n2)cc1 (stereo not drawn)
pIC50: 6.39

CC(C)(C)c1ccc(-c2noc(CCC(=O)NC3CC3)n2)cc1
IC50: 58.7 µM (inactive)

CCNC(=O)CCc1nc(-c2cccc(F)c2)no1
IC50: > 79 µM (inactive)

CCNC(=O)CCc1nc(-c2ccccc2Cl)no1
IC50: > 79 µM (inactive)

CCOc1ccc(-c2nc(CSCC(=O)NCc3ccco3)c(C)o2)cc1
IC50: 25.4 µM (inactive)

CCc1ccc(-c2nc(CSCC(=O)NCc3ccco3)c(C)o2)cc1
IC50: > 79 µM (inactive)

CCOC(=O)CC(NC(=O)c1ccc(Br)cc1)c1ccc(F)c([N+](=O)[O-])c1 (stereo not drawn)
IC50: 42.7 µM (inactive)

CCCCOc1ccc(-c2nc(CSCC(=O)NC3CC3)c(C)o2)cc1
IC50: > 79 µM (inactive)

COc1cccc(-c2cc(=O)c3cc(NC(=O)c4ccccc4)ccc3[nH]2)c1
IC50: > 79 µM (inactive)

Cc1ccc(-c2nc(CSCC(=O)NCc3ccco3)c(C)o2)cc1
IC50: > 79 µM (inactive)

CCCCOc1ccc(-c2nc(CSCC(=O)O)c(C)o2)cc1
pIC50: > 6.82

CCC(C)NC(=O)CCc1nc(-c2ccc(C(C)C)cc2)no1 (stereo not drawn)
IC50: > 79 µM (inactive)

CCOc1ccc(-c2nc(CSCC(=O)NC3CCC3)c(C)o2)cc1
IC50: 26.4 µM (inactive)

CCCCc1ccc(-c2noc(CCC(=O)NCC)n2)cc1
IC50: > 79 µM (inactive)

O=C(CCc1nc(-c2ccccc2)no1)NC1CC1
IC50: > 79 µM (inactive)

CCCCc1ccc(-c2noc(CCC(=O)NC3CC3)n2)cc1
pIC50: 5.90

Cc1oc(-c2ccc(OC(F)(F)F)cc2)nc1CSCC(=O)NC1CC1
IC50: > 79 µM (inactive)

Cc1oc(-c2ccccc2)nc1CSCC(=O)NC1CC1
IC50: > 79 µM (inactive)

CCc1ccc(-c2noc(CCC(=O)NC)n2)cc1
IC50: > 79 µM (inactive)

CC(C)Nc1ccc(C(CC(=O)O)NC(=O)c2ccccc2)cc1[N+](=O)[O-] (stereo not drawn)
IC50: > 79 µM (inactive)

CCC(C)NC(=O)CCc1nc(-c2ccccc2)no1 (stereo not drawn)
IC50: > 79 µM (inactive)

COc1ccc(-c2nc(CSCC(=O)NCc3ccco3)c(C)o2)cc1
IC50: > 79 µM (inactive)

CCOc1ccc(-c2nc(CSCC(=O)NC(C)(C)C)c(C)o2)cc1
pIC50: 4.97

COc1cccc(-c2cc(=O)c3cc(NC(=O)c4ccc(N(C)C)cc4)ccc3[nH]2)c1
IC50: > 79 µM (inactive)

COC(=O)CCc1nc(-c2ccc(C(C)(C)C)cc2)no1
pIC50: > 6.80

CCCOc1ccc(-c2nc(CSCC(=O)NCc3ccco3)c(C)o2)cc1
IC50: > 79 µM (inactive)

CC(C)(C)c1ccc(-c2noc(CCC(=O)NC3CCC3)n2)cc1
pIC50: 6.03

CCNC(=O)CCc1nc(-c2ccc(CC)cc2)no1
IC50: > 79 µM (inactive)

CCNC(=O)CCc1nc(-c2ccc(OCC)cc2)no1
IC50: > 79 µM (inactive)

CCNC(=O)CCc1nc(-c2ccccc2)no1
IC50: > 79 µM (inactive)

CCOc1ccc(-c2nc(CSCC(=O)NCC3CC3)c(C)o2)cc1
IC50: 20.9 µM (inactive)

C#CCNC(=O)CSCc1nc(-c2ccc(OCC)cc2)oc1C
IC50: > 79 µM (inactive)

CCNC(=O)CCc1nc(-c2cccc(OC)c2)no1
IC50: > 79 µM (inactive)

CC(C)c1ccc(-c2noc(CCC(=O)NC(C)(C)C)n2)cc1
pIC50: 4.82

CN(C)C(=O)CCc1nc(-c2ccc(C(C)(C)C)cc2)no1
IC50: 71.3 µM (inactive)

CCc1ccc(-c2noc(CCC(=O)NC3CC3)n2)cc1
IC50: > 79 µM (inactive)

CCOc1ccccc1-c1nc(CSCC(=O)NC2CC2)c(C)o1
IC50: > 79 µM (inactive)

CCN(CC)C(=O)CCc1nc(-c2ccc(C(C)(C)C)cc2)no1
pIC50: 4.79

CCOc1ccccc1-c1nc(CSCC(=O)O)c(C)o1
IC50: > 79 µM (inactive)

CCCOc1ccc(-c2nc(CSCC(=O)NC3CC3)c(C)o2)cc1
IC50: > 79 µM (inactive)

Cc1oc(-c2ccc(C(F)(F)F)cc2)nc1CSCC(=O)NC1CC1
IC50: > 79 µM (inactive)

CCc1ccc(-c2nc(CSCC(=O)NC3CC3)c(C)o2)cc1
IC50: > 79 µM (inactive)

CC(C)(C)NC(=O)CCc1nc(-c2ccccc2)no1
IC50: > 79 µM (inactive)

CCOc1ccc(-c2nc(CSCC(=O)N(C)C)c(C)o2)cc1
IC50: > 79 µM (inactive)

CCNC(=O)CCc1nc(-c2cccc(C)c2)no1
IC50: > 79 µM (inactive)

CC(C)(C)c1ccc(-c2noc(CCC(=O)O)n2)cc1
pIC50: 6.70

CCNC(=O)CCc1nc(-c2ccc(C(C)C)cc2)no1
IC50: > 79 µM (inactive)

CNC(=O)CCc1nc(-c2ccc(C(C)(C)C)cc2)no1
IC50: > 79 µM (inactive)

CCc1ccc(-c2nc(CSCC(=O)NC3CC3)c(-c3ccccc3)o2)cc1
IC50: 72.8 µM (inactive)

CCC(C)NC(=O)CCc1nc(-c2ccc(C(C)(C)C)cc2)no1 (stereo not drawn)
IC50: > 79 µM (inactive)

CCCCc1ccc(-c2noc(CCC(=O)NC)n2)cc1
IC50: > 79 µM (inactive)

CCOc1ccc(-c2nc(CSCC(=O)NC3CC3)c(-c3ccccc3)o2)cc1
IC50: 54.6 µM (inactive)

COc1ccc(C(=O)Nc2ccc3[nH]c(-c4cccc(OC)c4)cc(=O)c3c2)cc1
IC50: > 79 µM (inactive)

CCOc1ccc(-c2nc(CSCC(=O)NC3CC3)c(C)o2)cc1
IC50: > 79 µM (inactive)

CCCCc1ccc(-c2noc(CCC(=O)NC(C)(C)C)n2)cc1
pIC50: 5.79

CCc1ccc(-c2noc(CCC(=O)NC(C)CC)n2)cc1 (stereo not drawn)
IC50: > 79 µM (inactive)

CNC(=O)CCc1nc(-c2ccccc2)no1
IC50: > 79 µM (inactive)

CCOc1ccc(-c2nc(CSCC(=O)N3CCOCC3)c(C)o2)cc1
IC50: > 79 µM (inactive)

Cc1oc(-c2ccc(OC(F)(F)F)cc2)nc1CSCC(=O)O
pIC50: 6.66

CCCOc1ccc(-c2nc(CSCC(=O)O)c(C)o2)cc1
pIC50: > 6.82

CCNC(=O)CCc1nc(-c2ccccc2C)no1
IC50: > 79 µM (inactive)

O=C(O)CCc1nc(-c2ccccc2)no1
IC50: > 79 µM (inactive)

CCOc1ccc(-c2noc(CCC(=O)O)n2)cc1
pIC50: 5.03
